Assay results taken from ChEMBL document CHEMBL3826940, “Amphipathicity Determines Different Cytotoxic Mechanisms of Lysine- or Arginine-Rich Cationic Hydrophobic Peptides in Cancer Cells” (J Med Chem, 2016).
Activity calls are given as the source filed them. The rule behind the calls is not given here.

Tests used:
[1] = test system: HeLa; experiment: Cytotoxicity against human HeLa cells assessed as cell viability after 24 hrs by MTT assay; assay type: functional, cell-based
Outline: (§1)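 MTT viability assay. Cells were seeded at 1 × 10^4 cells/well in complete medium and grown 24 h. Medium was replaced with fresh medium containing peptide over a concentration series and incubated 24 h. MTT (5 mg/mL) was added for 4 h, formazan was dissolved in DMSO, and A490 was read. IC50 was derived from mean ± SD of three independent experiments.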

[2] = test system: HeLa; experiment: Drug uptake in human HeLa cells at 5 uM after 15 mins using iridium dye labeled compound by confocal microscopic method; assay type: ADME, cell-based; conditions: 0.25 h
Outline: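 Peptides were labelled at the N-terminal His with [Ir(ppy)2(H2O)2]OTf: 200 μM each, mixed 1:1 in PBS, 2 h at 37 °C in the dark. HeLa cells (1 × 10^5 per dish, grown 24 h) were exposed to 5 μM labelled peptide. Live-cell confocal images were taken at 0, 5 and 15 min (excitation 403 nm, emission 500–560 nm).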

[3] = test system: MCF7; experiment: Cytotoxicity against human MCF7 cells assessed as cell viability after 24 hrs by MTT assay; assay type: functional, cell-based; outline: as §1
[4] = test system: A549; experiment: Cytotoxicity against human A549 cells assessed as cell viability after 24 hrs by MTT assay; assay type: functional, cell-based; outline: as §1
[5] = Cytotoxicity against HLF assessed as cell viability after 24 hrs by MTT assay; design: species or system Homo sapiens; conditions: human, hlf; outline: as §1
[6] = Cytotoxicity against human 293T cells assessed as cell viability after 24 hrs by MTT assay; assay type: cell-based, HEK-293T; conditions: human, hek-293t; outline: as §1
[7] = test system: HUVEC; experiment: Cytotoxicity against HUVEC assessed as cell viability after 24 hrs by MTT assay; assay type: cell-based, Homo sapiens; conditions: human, huvec; outline: as §1
[8] = Hemolytic activity in mouse RBC at 0.39 to 50 uM after 1 hr; assay type: ADME, cell-based; conditions: erythrocyte
Outline: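 Heparinized fresh mouse blood: RBCs were washed three times in 0.9% saline and diluted to 4.0 × 10^8 cells/mL. Peptides at various concentrations were incubated with the RBCs 1 h at 37 °C. After centrifugation at 1000 rpm for 10 min, supernatant absorbance was read at 540 nm, with 1% Triton X-100 set as 100% hemolysis.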

Row | Compound | IC50 [1] [µM] | Drug uptake [2] | Activity [3] | Activity [4] | Activity [5] | Activity [6] | Activity [7] | Activity [8]
1 | CC(C)C[C@@H](NC(=O)[C@@H](CCCNC(=N)N)NC(=O)[C@@H](CC(C)C)NC(=O)[C@@H](CC(C)C)NC(=O)[C@@H](CCCNC(=N)N)NC(=O)[C@@H](CCCNC(=N)N)NC(=O)[C@@H](CC(C)C)NC(=O)[C@@H](CCCNC(=N)N)NC(=O)[C@@H](CC(C)C)NC(=O)[C@@H](CC(C)C)NC(=O)[C@@H](CCCNC(=N)N)NC(=O)[C@@H](CC(C)C)NC(=O)[C@@H](CC(C)C)NC(=O)[C@@H](CCCNC(=N)N)NC(=O)CNC(=O)CNC(=O)[C@H](N)Cc1cnc[nH]1)C(N)=O | 4.1 | Active |  |  |  |  |  | 
2 | H-HGGKLLKLLKLKKLLKL-NH2 | 34.5 |  | inactive | inactive | Non-toxic | Non-toxic | Non-toxic | Non-toxic
